In paper PMC8126997 (ACS chemical biology, 2021):

How the values were obtained:
[1] = system: HTLV-1 Gag cleavage in SP cells (chronically infected with HTLV-1); assay: SP cell protease inhibition treatment, Gag processing by anti-p24 immunoblot; type: cell-based; details: 48 h; for FL Gag band percentage (mean ± SEM), cell lysate: SP cell lysate, DMSO 2.0 ± 1.0%; for FL Gag band percentage (mean ± SEM), cell lysate / FL Gag band percentage (mean ± SEM), viral particles produced from SP cells: n=3; for Amount of full-length (FL) Gag and larger size cleavage intermediates (CI): SP cell lysates and supernatants, 50 µM or 100 µM; for FL Gag band percentage (mean ± SEM), viral particles produced from SP cells: particles in cell culture supernatant
In short: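 SP cells kept in RPMI with 20% FC3 serum, 1% penicillin-streptomycin and human IL-2 (10 U/ml). Medium exchanged for medium containing 50 or 100 µM test compound, or 0.01% v/v DMSO control, for 48 h at 37 °C and 5% CO2. Supernatant was 0.22 µm-filtered and pelleted over an 8% Optiprep cushion, with pellet lysed in RIPA buffer. Lysates and pellets were immunoblotted with anti-p24. FL Gag was quantified as % of lane bands, reported as mean ± SEM (n=3), and compared with DMSO by one-tailed t-test.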

HTLV-1 protease = HTLV-1 protease (Human T-cell leukemia virus type I, UniProt Q82134, L40I); details: relative to UM6
[2] = system: wild type (WT) HIV-1 protease; details: cited from earlier work

Row | SMILES | FL Gag band percentage (mean ± SEM), cell lysate ([1]; 50 µM inhibitor) | FL Gag band percentage (mean ± SEM), cell lysate ([1]; 100 µM inhibitor) | Amount of full-length (FL) Gag and larger size cleavage intermediates (CI) [1] | FL Gag band percentage (mean ± SEM), viral particles produced from SP cells ([1]; 50 µM inhibitor) | FL Gag band percentage (mean ± SEM), viral particles produced from SP cells ([1]; 100 µM inhibitor) | Fold better inhibition of HTLV-1 protease than UM6 (HTLV-1 protease) | Potency against wild type (WT) HIV-1 protease [2]
1 | CCOP(=O)(COc1ccc(C[C@H](NC(=O)O[C@H]2CO[C@H]3OCC[C@H]32)[C@H](O)CN(CC(CC)CC)S(=O)(=O)c2ccc(N)cc2)cc1)OCC [PU6] | 32.4 ± 15.5% | 41.0 ± 13.7% | increased | 5.8 ± 2.8% | 12.9 ± 3.1% | 4 fold | 
2 | CC(C)CN(C[C@@H](O)[C@H](Cc1ccccc1)NC(=O)O[C@H]1CO[C@H]2OCC[C@H]21)S(=O)(=O)c1ccc(N)cc1 [DRV, darunavir, reference compound] |  |  | increased |  |  |  | low-picomolar
